Source: ChEMBL document CHEMBL1156147, “Phosphoramidates of 2'-beta-D-arabinouridine (AraU) as phosphate prodrugs; design, synthesis, in vitro activity and metabolism” (Bioorg Med Chem, 2010)
Activity calls are given as the source filed them. The rule behind the calls is not given here.

Columns and labels:
LoVo = test: Cytostatic activity against human LoVo cells after 96 hrs by MTT assay; assay type: functional, cell-based
Summary of the method: (§1)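 Cells were seeded at 5 × 10^3 per well and allowed 24 h to adhere. Compound was added from DMSO stocks as decimal dilutions (final 0.1–100 μM) for 96 h at 37 °C, 5% CO2. MTT (final 0.5 mg/mL) was added for 4 h and formazan solubilised in 10% Triton X-100/PBS. Absorbance was read at 540 nm. IC50 is inhibition relative to control.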

L1210 = test: Cytostatic activity mouse L1210 cells; assay type: functional, cell-based
CCRF-CEM = test: Cytostatic activity human CEM cells; assay type: functional, cell-based
Sindbis virus = test: Antiviral activity against Sindbis virus assessed as inhibition of virus-induced cytopathicity by cell based assay; assay type: functional, organism-based
Summary of the method: (§2)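 Cytopathicity reduction in confluent HEL, Vero, HeLa, CFKC or MDCK monolayers. Cells were inoculated with 100 CCID50 of virus and allowed 1–2 h adsorption. Residual virus was then removed and cells were incubated with serially varied compound. CPE was scored once complete in untreated infected controls. EC50 is the concentration halving virus-induced cytopathicity.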

[1] = tested on: Mammalian orthoreovirus 1; test: Antiviral activity against Reovirus 1 assessed as inhibition of virus-induced cytopathicity by cell based assay; assay type: functional, organism-based; summary of the method: as §2
[2] = tested on: Vesicular stomatitis virus; test: Antiviral activity against Vesicular stomatitis virus assessed as inhibition of virus-induced cytopathicity by cell based assay; assay type: functional, organism-based
Punta Toro virus = test: Antiviral activity against Punta Toro virus assessed as inhibition of virus-induced cytopathicity by cell based assay; assay type: functional, organism-based; summary of the method: as §2
A549 = test: Cytostatic activity against human A549 cells after 96 hrs by MTT assay; assay type: functional, cell-based; conditions: A549, 96 h; summary of the method: as §1
Influenza A virus [3] = test: Antiviral activity against influenza A virus H3N2 assessed as inhibition of virus-induced cytopathicity by cell based assay; assay type: functional, organism-based
[4] = tested on: Human immunodeficiency virus 2; test: Antiviral activity against HIV2 infected human CEM cells assessed as inhibition of syncytia formation after 4 days; assay type: functional, organism-based; conditions: CCRF-CEM
Summary of the method: (§3)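 Human CEM cells (~3 × 10^5 cells/mL) were infected with ~100 CCID50/mL of HIV-1(IIIB) or HIV-2(ROD) and seeded with compound dilutions. Syncytia formation was examined microscopically after 4 days at 37 °C. EC50 is the concentration reducing virus-induced cytopathicity by 50%.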

[5] = tested on: Respiratory syncytial virus; test: Antiviral activity against Respiratory syncytial virus Long assessed as inhibition of virus-induced cytopathicity by cell based assay; assay type: functional, organism-based; summary of the method: as §2
Coxsackievirus B4 = test: Antiviral activity against Coxsackievirus B4 assessed as inhibition of virus-induced cytopathicity by cell based assay; assay type: functional, organism-based; summary of the method: as §2
[6] = tested on: Human immunodeficiency virus 1; test: Antiviral activity against HIV1 3B infected human CEM cells assessed as inhibition of syncytia formation after 4 days; assay type: functional, organism-based; conditions: CCRF-CEM; summary of the method: as §3
[7] = Metabolic stability assessed as half life in the presence of carboxypeptidase Y after 3 hrs at pH 7.6; assay type: ADME; conditions: Saccharomyces cerevisiae (yeast)
Human alphaherpesvirus 1 [8] = test: Antiviral activity against thymidine kinase deficient acyclovir resistant HSV1 KOS assessed as inhibition of virus-induced cytopathicity by cell based assay; assay type: functional, organism-based
Human respirovirus 3 = test: Antiviral activity against Human parainfluenza virus 3 assessed as inhibition of virus-induced cytopathicity by cell based assay; assay type: functional, organism-based; summary of the method: as §2
MCF7 = test: Cytostatic activity against human MCF7 cells after 96 hrs by MTT assay; assay type: functional, cell-based; conditions: MCF7, 96 h; summary of the method: as §1
Influenza A virus [9] = test: Antiviral activity against influenza A virus H1N1 assessed as inhibition of virus-induced cytopathicity by cell based assay; assay type: functional, organism-based
HL-60 = test: Cytostatic activity against human HL60 cells; assay type: functional, cell-based
Summary of the method: (§4)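 Leukaemia cells were exposed to serial dilutions from 100 μM down to 0.02 μM for 72 h at 37 °C, 5% CO2. MTS was then added for a further 4 h. Absorbance was read at 490 nm and viability calculated relative to untreated controls. IC50 is the concentration at which 50% of cells are no longer viable.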

U-937 = test: Cytostatic activity human U937 cells; assay type: functional, cell-based; summary of the method: as §4
Human alphaherpesvirus 1 [10] = test: Antiviral activity against HSV1 KOS assessed as inhibition of virus-induced cytopathicity by cell based assay; assay type: functional, organism-based; summary of the method: as §2
KG-1 = test: Cytostatic activity human KG1 cells; assay type: functional, cell-based; summary of the method: as §4
Human alphaherpesvirus 2 = test: Antiviral activity against Herpes simplex virus2 G assessed as inhibition of virus-induced cytopathicity by cell based assay; assay type: functional, organism-based; conditions: strain G; summary of the method: as §2
PC-3 = test: Cytostatic activity against human PC3 cells after 96 hrs by MTT assay; assay type: functional, cell-based; conditions: PC-3, 96 h; summary of the method: as §1
Vaccinia virus = test: Antiviral activity against Vaccinia virus lederle assessed as inhibition of virus-induced cytopathicity by cell based assay; assay type: functional, organism-based; conditions: Orthopoxvirus vaccinia
NB-4 = test: Cytostatic activity against human NB4 cells; assay type: functional, cell-based; summary of the method: as §4

In the case of C[C@H](NP(=O)(OC[C@H]1O[C@@H](n2ccc(=O)[nH]c2=O)[C@@H](O)[C@@H]1O)Oc1ccccc1)C(=O)OCc1ccccc1 (some centres not stated), the IC50 (LoVo) is reported as > 100 µM, the IC50 (L1210) is reported as 184 µM and the IC50 (CCRF-CEM) is reported as 188 µM. The inhibition (Sindbis virus) was “inactive”, the inhibition [1] was “inactive” and the inhibition [2] was “inactive”. The inhibition (Punta Toro virus) was “inactive”, the IC50 (A549) was > 100 µM and the inhibition (Influenza A virus [3]) was “inactive”. The inhibition [4] was “inactive”, the inhibition [5] was “inactive” and the inhibition (Coxsackievirus B4) was “inactive”. The inhibition [6] was “inactive”, the half-life [7] was 15 min and the inhibition (Human alphaherpesvirus 1 [8]) was “inactive”. For the same compound, the inhibition (Human respirovirus 3) was “inactive”, the IC50 (MCF7) was > 100 µM and the inhibition (Influenza A virus [9]) was “inactive”. The IC50 (HL-60) was > 100 µM, the IC50 (U-937) was 92 µM and the inhibition (Human alphaherpesvirus 1 [10]) was “inactive”. The IC50 (KG-1) was 63 µM, the inhibition (Human alphaherpesvirus 2) was “inactive” and the IC50 (PC-3) was > 100 µM. For the same compound, the inhibition (Vaccinia virus) was “inactive” and the IC50 (NB-4) was 38 µM.

In the case of CC(C)OC(=O)[C@H](C)NP(=O)(OC[C@H]1O[C@@H](n2ccc(=O)[nH]c2=O)[C@@H](O)[C@@H]1O)Oc1cccc2ccccc12 (some centres not stated), the IC50 (LoVo) is reported as > 100 µM, the IC50 (L1210) is reported as 250 µM and the IC50 (CCRF-CEM) is reported as 181 µM. The inhibition (Sindbis virus) was “inactive”, the inhibition [1] was “inactive” and the inhibition [2] was “inactive”. For the same compound, the inhibition (Punta Toro virus) was “inactive”, the IC50 (A549) was > 100 µM and the inhibition (Influenza A virus [3]) was “inactive”. The inhibition [4] was “inactive”, the inhibition [5] was “inactive” and the inhibition (Coxsackievirus B4) was “inactive”. For the same compound, the inhibition [6] was “inactive”, the inhibition (Human alphaherpesvirus 1 [8]) was “inactive” and the inhibition (Human respirovirus 3) was “inactive”. The IC50 (MCF7) was > 100 µM, the inhibition (Influenza A virus [9]) was “inactive” and the IC50 (HL-60) was 84 µM. The IC50 (U-937) was > 100 µM, the inhibition (Human alphaherpesvirus 1 [10]) was “inactive” and the IC50 (KG-1) was 67 µM. The inhibition (Human alphaherpesvirus 2) was “inactive”, the IC50 (PC-3) was > 100 µM and the inhibition (Vaccinia virus) was “inactive”. The IC50 (NB-4) was 77 µM.

In the case of C[C@@H](NP(=O)(OC[C@H]1O[C@@H](n2ccc(=O)[nH]c2=O)[C@@H](O)[C@@H]1O)Oc1ccccc1)C(=O)OCc1ccccc1 (some centres not stated), the IC50 (LoVo) is reported as > 100 µM, the IC50 (L1210) is reported as 470 µM and the IC50 (CCRF-CEM) is reported as 313 µM. For the same compound, the inhibition (Sindbis virus) was “inactive”, the inhibition [1] was “inactive” and the inhibition [2] was “inactive”. For the same compound, the inhibition (Punta Toro virus) was “inactive”, the IC50 (A549) was > 100 µM and the inhibition (Influenza A virus [3]) was “inactive”. For the same compound, the inhibition [4] was “inactive”, the inhibition [5] was “inactive” and the inhibition (Coxsackievirus B4) was “inactive”. For the same compound, the inhibition [6] was “inactive”, the inhibition (Human alphaherpesvirus 1 [8]) was “inactive” and the inhibition (Human respirovirus 3) was “inactive”. For the same compound, the IC50 (MCF7) was 50 µM, the inhibition (Influenza A virus [9]) was “inactive” and the IC50 (HL-60) was 92 µM. For the same compound, the IC50 (U-937) was > 100 µM, the inhibition (Human alphaherpesvirus 1 [10]) was “inactive” and the IC50 (KG-1) was 90 µM. The inhibition (Human alphaherpesvirus 2) was “inactive”, the IC50 (PC-3) was > 100 µM and the inhibition (Vaccinia virus) was “inactive”. The IC50 (NB-4) was 88 µM.

For O=C(CNP(=O)(OC[C@H]1O[C@@H](n2ccc(=O)[nH]c2=O)[C@@H](O)[C@@H]1O)Oc1ccccc1)OCc1ccccc1 (some centres not stated), the IC50 (LoVo) was > 100 µM, the IC50 (L1210) was 256 µM and the IC50 (CCRF-CEM) was 196 µM. The inhibition (Sindbis virus) was “inactive”, the inhibition [1] was “inactive” and the inhibition [2] was “inactive”. For the same compound, the inhibition (Punta Toro virus) was “inactive”, the IC50 (A549) was > 100 µM and the inhibition (Influenza A virus [3]) was “inactive”. The inhibition [4] was “inactive”, the inhibition [5] was “inactive” and the inhibition (Coxsackievirus B4) was “inactive”. For the same compound, the inhibition [6] was “inactive”, the inhibition (Human alphaherpesvirus 1 [8]) was “inactive” and the inhibition (Human respirovirus 3) was “inactive”. For the same compound, the IC50 (MCF7) was > 100 µM, the inhibition (Influenza A virus [9]) was “inactive” and the IC50 (HL-60) was > 100 µM. The IC50 (U-937) was > 100 µM, the inhibition (Human alphaherpesvirus 1 [10]) was “inactive” and the IC50 (KG-1) was 39 µM. For the same compound, the inhibition (Human alphaherpesvirus 2) was “inactive”, the IC50 (PC-3) was > 100 µM and the inhibition (Vaccinia virus) was “inactive”. For the same compound, the IC50 (NB-4) was 52 µM.

For COC(=O)[C@H](C)NP(=O)(OC[C@H]1O[C@@H](n2ccc(=O)[nH]c2=O)[C@@H](O)[C@@H]1O)Oc1ccccc1 (some centres not stated), the IC50 (LoVo) was > 100 µM, the IC50 (L1210) was > 500 µM and the IC50 (CCRF-CEM) was > 500 µM. The inhibition (Sindbis virus) was “inactive”, the inhibition [1] was “inactive” and the inhibition [2] was “inactive”. The inhibition (Punta Toro virus) was “inactive”, the IC50 (A549) was > 100 µM and the inhibition (Influenza A virus [3]) was “inactive”. For the same compound, the inhibition [4] was “inactive”, the inhibition [5] was “inactive” and the inhibition (Coxsackievirus B4) was “inactive”. The inhibition [6] was “inactive”, the inhibition (Human alphaherpesvirus 1 [8]) was “inactive” and the inhibition (Human respirovirus 3) was “inactive”. The IC50 (MCF7) was > 100 µM, the inhibition (Influenza A virus [9]) was “inactive” and the IC50 (HL-60) was > 100 µM. The IC50 (U-937) was > 100 µM, the inhibition (Human alphaherpesvirus 1 [10]) was “inactive” and the IC50 (KG-1) was 32 µM. For the same compound, the inhibition (Human alphaherpesvirus 2) was “inactive”, the IC50 (PC-3) was > 100 µM and the inhibition (Vaccinia virus) was “inactive”. It also gave an IC50 (NB-4) of 53 µM.

With O=c1ccn([C@@H]2O[C@H](CO)[C@@H](O)[C@@H]2O)c(=O)[nH]1 [ARAURIDINE] the IC50 (L1210) was 170 µM, the IC50 (CCRF-CEM) was > 500 µM and the inhibition (Sindbis virus) was “inactive”. For the same compound, the inhibition [1] was “inactive”, the inhibition [2] was “inactive” and the inhibition (Punta Toro virus) was “inactive”. The inhibition (Influenza A virus [3]) was “inactive”, the inhibition [4] was “inactive” and the inhibition [5] was “inactive”. The inhibition (Coxsackievirus B4) was “inactive”, the inhibition [6] was “inactive” and the inhibition (Human alphaherpesvirus 1 [8]) was “inactive”. For the same compound, the inhibition (Human respirovirus 3) was “inactive”, the inhibition (Influenza A virus [9]) was “inactive” and the IC50 (HL-60) was 90 µM. For the same compound, the IC50 (U-937) was > 100 µM, the inhibition (Human alphaherpesvirus 1 [10]) was “inactive” and the IC50 (KG-1) was 25 µM. For the same compound, the inhibition (Human alphaherpesvirus 2) was “inactive”, the inhibition (Vaccinia virus) was “inactive” and the IC50 (NB-4) was 69 µM.
